Source: ChEMBL document CHEMBL1145069, “Stereospecific synthesis of 5-substituted 2-bisarylthiocyclopentane carboxylic acids as specific matrix metalloproteinase inhibitors” (J Med Chem, 2003)
Values joined by “and” are separate entries in the source; they are usually repeats but may differ in a detail not shown here. Equal entries are not always repeated.

Columns and labels:
[1] = target: 72 kDa type IV collagenase (Homo sapiens, UniProt P08253); assay: Inhibitory activity against matrix metalloprotease-2 (MMP2)
Chain of 72 kDa type IV collagenase (P08253 whole entry): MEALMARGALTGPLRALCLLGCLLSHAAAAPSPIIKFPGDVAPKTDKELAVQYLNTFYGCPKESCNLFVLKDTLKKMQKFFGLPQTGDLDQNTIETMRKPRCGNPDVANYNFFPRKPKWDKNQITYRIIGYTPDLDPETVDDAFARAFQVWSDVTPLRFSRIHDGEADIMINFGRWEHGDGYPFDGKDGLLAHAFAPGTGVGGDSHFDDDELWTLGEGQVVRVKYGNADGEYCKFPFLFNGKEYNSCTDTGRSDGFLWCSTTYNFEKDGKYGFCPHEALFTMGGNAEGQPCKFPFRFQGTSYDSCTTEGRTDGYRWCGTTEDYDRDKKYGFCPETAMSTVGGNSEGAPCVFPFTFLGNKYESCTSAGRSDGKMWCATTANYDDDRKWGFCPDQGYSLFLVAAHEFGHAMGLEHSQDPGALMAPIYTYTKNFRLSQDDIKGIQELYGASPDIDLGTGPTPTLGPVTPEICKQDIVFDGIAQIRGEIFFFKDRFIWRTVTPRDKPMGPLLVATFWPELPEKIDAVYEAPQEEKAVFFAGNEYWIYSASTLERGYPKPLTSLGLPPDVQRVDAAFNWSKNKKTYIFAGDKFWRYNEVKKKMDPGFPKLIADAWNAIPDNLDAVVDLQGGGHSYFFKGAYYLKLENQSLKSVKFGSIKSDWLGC

[2] = target: Matrix metalloproteinase-9 (Homo sapiens, UniProt P14780); assay: Inhibitory activity against matrix metalloprotease-9 (MMP9)
Chain of Matrix metalloproteinase-9 (P14780 whole entry): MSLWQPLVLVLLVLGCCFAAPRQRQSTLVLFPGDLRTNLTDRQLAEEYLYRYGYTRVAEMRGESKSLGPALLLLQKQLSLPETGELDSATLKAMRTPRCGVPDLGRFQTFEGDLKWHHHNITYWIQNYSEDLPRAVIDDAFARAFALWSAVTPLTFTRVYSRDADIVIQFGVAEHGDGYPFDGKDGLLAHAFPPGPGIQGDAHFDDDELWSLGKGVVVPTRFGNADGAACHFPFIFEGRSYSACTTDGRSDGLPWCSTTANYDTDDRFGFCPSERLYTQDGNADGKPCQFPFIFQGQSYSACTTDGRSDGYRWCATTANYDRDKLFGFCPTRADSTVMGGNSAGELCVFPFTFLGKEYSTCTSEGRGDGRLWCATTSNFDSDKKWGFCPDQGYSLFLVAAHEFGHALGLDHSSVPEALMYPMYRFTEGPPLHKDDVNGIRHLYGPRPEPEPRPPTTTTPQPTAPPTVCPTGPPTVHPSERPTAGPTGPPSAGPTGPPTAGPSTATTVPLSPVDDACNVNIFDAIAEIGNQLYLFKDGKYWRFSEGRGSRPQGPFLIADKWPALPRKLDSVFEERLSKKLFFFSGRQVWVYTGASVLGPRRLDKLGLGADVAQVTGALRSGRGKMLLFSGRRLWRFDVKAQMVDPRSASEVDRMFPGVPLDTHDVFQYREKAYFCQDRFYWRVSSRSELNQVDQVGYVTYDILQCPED

Collagenase 3 = Collagenase 3 (Homo sapiens, UniProt P45452); assay: Inhibitory activity against matrix metalloprotease-13 (MMP13)
Homo sapiens [3] = species on record: Homo sapiens; assay: In vitro absorption was measured in Caco-2 cell; assay type: ADME
[4] = In vivo maximum plasma concentration was determined in mice after 50 mg/kg (ip) administration; assay type: ADME, organism-based; design: route intraperitoneal, dose 50 mg/kg; settings: mouse
[5] = Bioavailability in mouse (dose 50 mg/kg i.p.); assay type: ADME, organism-based; settings: in vivo, ip
[6] = In vivo maximum plasma concentration was determined in mice after 5 mg/kg (iv) administration; assay type: ADME, organism-based; design: route intravenous, dose 5 mg/kg; settings: mouse
Mus musculus [7] = assay: Tested for antitumor activity in mice against B16F10 melanoma measured as reduction in number of metastases at 200 mg/kg (ip); assay type: functional
Method in brief: (§1)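 B16-F10 cells passaged in vitro, then 2×10^5 cells per mouse injected into the tail vein of B6D2F1 mice in PBS with 0.5% foetal calf serum. 7 mice per group. Dosing i.p. or p.o. 1 h before inoculation, then daily for 3 days (four doses). Lungs collected on day 11 and fixed in Bouin's fluid. Metastases per lung (total and ≥1 mm) given as % of control mean.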

Mus musculus [8] = assay: Tested for antitumor activity in mice against B16F10 melanoma measured as reduction in number of metastases at 200 mg/kg (po); assay type: functional; method in brief: as §1
[9] = Bioavailability in mouse (dose 50 mg/kg p.o.); assay type: ADME, organism-based; settings: in vivo, po
Mus musculus [10] = assay: Tested for antitumor activity in mice against B16F10 melanoma measured as reduction in number of metastases at 100 mg/kg (ip); assay type: functional; method in brief: as §1
Interstitial collagenase = target: T1, Interstitial collagenase (Homo sapiens, UniProt P03956); assay: Inhibitory activity against matrix metalloprotease-1 (MMP1)
T1 sequence (P03956 whole entry): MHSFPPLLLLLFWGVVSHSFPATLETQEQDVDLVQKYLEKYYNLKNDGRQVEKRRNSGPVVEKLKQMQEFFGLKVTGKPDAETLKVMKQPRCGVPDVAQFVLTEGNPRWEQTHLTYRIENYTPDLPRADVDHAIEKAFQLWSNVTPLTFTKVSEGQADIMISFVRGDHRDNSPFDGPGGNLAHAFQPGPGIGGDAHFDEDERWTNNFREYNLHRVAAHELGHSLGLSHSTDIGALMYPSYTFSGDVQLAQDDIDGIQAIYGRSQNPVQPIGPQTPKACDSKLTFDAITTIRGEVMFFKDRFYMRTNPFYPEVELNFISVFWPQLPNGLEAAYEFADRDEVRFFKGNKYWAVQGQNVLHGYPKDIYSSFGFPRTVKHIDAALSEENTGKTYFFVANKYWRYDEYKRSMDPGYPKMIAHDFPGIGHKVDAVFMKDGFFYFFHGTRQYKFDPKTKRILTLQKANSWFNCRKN

[11] = In vivo half life in mice after 50 mg/kg (ip) administration; assay type: ADME, organism-based; design: dose 50 mg/kg; settings: mouse
Homo sapiens [12] = species on record: Homo sapiens; assay: In vitro metabolic stability and first pass metabolism was evaluated in human hepatic microsomes; assay type: ADME, Liver
Mus musculus [13] = assay: Tested for antitumor activity in mice against B16F10 melanoma measured as reduction in number of metastases at 100 mg/kg (po); assay type: functional; method in brief: as §1
[14] = In vivo half life in mice after 50 mg/kg (po) administration; assay type: ADME, organism-based; design: dose 50 mg/kg; settings: mouse
Stromelysin-1 = Stromelysin-1 (Homo sapiens, UniProt P08254); assay: Inhibitory activity against matrix metalloprotease-3 (MMP3)
Chain of Stromelysin-1 (P08254 whole entry): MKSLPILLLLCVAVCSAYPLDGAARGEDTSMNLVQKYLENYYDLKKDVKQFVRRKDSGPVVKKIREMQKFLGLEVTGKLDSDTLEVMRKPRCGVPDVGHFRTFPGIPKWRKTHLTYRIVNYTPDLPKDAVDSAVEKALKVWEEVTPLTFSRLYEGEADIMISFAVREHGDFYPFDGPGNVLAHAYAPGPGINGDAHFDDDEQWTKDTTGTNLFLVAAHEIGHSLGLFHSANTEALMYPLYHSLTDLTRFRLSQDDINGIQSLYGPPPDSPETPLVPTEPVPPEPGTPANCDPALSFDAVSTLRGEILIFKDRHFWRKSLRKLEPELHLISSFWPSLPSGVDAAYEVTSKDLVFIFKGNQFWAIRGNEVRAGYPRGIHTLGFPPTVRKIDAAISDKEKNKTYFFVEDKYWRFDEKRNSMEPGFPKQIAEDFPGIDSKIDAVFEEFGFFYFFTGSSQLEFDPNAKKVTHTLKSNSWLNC

Rattus norvegicus = species on record: Rattus norvegicus; assay: In vitro metabolic stability and first pass metabolism was evaluated in rat hepatic microsomes; assay type: ADME, Liver
[15] = In vivo half life in mice after 5 mg/kg (iv) administration; assay type: ADME, organism-based; design: dose 5 mg/kg; settings: mouse
[16] = In vivo maximum plasma concentration was determined in mice after 50 mg/kg (po) administration; assay type: ADME, organism-based; design: route oral, dose 50 mg/kg; settings: mouse
Mus musculus [17] = assay: Tested for antitumor activity in mice against B16F10 melanoma measured as reduction in number of metastases at 25 mg/kg (ip); assay type: functional; method in brief: as §1
Mus musculus [18] = assay: Tested for antitumor activity in mice against B16F10 melanoma measured as reduction in number of metastases at 50 mg/kg (ip); assay type: functional; method in brief: as §1
[19] = Bioavailability determined; assay type: ADME, organism-based; settings: eutheria, in vivo

SMILES | IC50 [1] [nM] | IC50 [2] [nM] | IC50 (Collagenase 3) [nM] | IC50 (Interstitial collagenase) | IC50 (Stromelysin-1) [nM] | other results
O=C(O)[C@H]1[C@H](CN2C(=O)c3ccccc3C2=O)CC[C@@H]1SCc1ccc(-c2ccccc2)cc1 | 2800 | 3800 | 15 | > 100000 nM | 3000 | 
O=C(O)[C@H]1[C@H](Cn2nnc3ccccc3c2=O)CC[C@@H]1Sc1ccc(-c2ccncc2)cc1 | 176 | 341 | 275 | > 36000 nM | 1200 | 
O=C(NO)C(CCn1nnc2ccccc2c1=O)CSc1ccc(-c2ccc(Cl)cc2)cc1 (stereo not drawn) | 0.06 | 0.5 | 1.2 | > 10000 nM | 10 | bioavailability [19]: < 30%
O=C(O)[C@H]1[C@H](CN2C(=O)c3ccccc3S2(=O)=O)CC[C@@H]1Sc1ccc(-c2ccc(Cl)cc2)cc1 | 13 | 35 | 80 | 2100 nM | 474 | 
CC1(C)NC(=O)N(C[C@@H]2CC[C@H](Sc3ccc(-c4ccc(Cl)cc4)cc3)[C@H]2C(=O)O)C1=O | 572 | 3300 | 3.1 | 70000 nM | 9400 | 
O=C(O)[C@H]1[C@H](CN2C(=O)c3ccccc3C2=O)CC[C@@H]1Sc1ccc(-c2ccccc2)cc1 | 24 | 76 | 66 | 93 nM | 278 | 
O=C(O)[C@H]1[C@H](CN2NNc3ccsc3C2=O)CC[C@@H]1Sc1ccc(-c2ccc(Cl)cc2)cc1 | 20 | 62 | 133 | 4400 nM | 216 | 
O=C(O)[C@H]1[C@H](Cn2nc3n(c2=O)CCCCC3)CC[C@@H]1Sc1ccc(-c2ccc(Cl)cc2)cc1 | 1700 | 3800 | 5.1 | > 10000 nM | 18000 | 
O=C(O)[C@H]1[C@H](Cn2nnc3ccccc3c2=O)CC[C@@H]1S(=O)(=O)CCc1ccc(-c2ccc(Cl)cc2)cc1 | 383 | 132 | 2.8 | > 100000 nM | 253 | 
O=C(O)[C@H]1[C@H](Cn2nc3ccccn3c2=O)CC[C@@H]1Sc1ccc(-c2ccc(Cl)cc2)cc1 | 25 | 37 | 32 | 10000 nM | 184 | 
CSc1ccc(-c2ccc(S[C@H]3CC[C@@H](Cn4nnc5ccccc5c4=O)[C@@H]3C(=O)O)cc2)cc1 | 5 | 4 | 13 | > 10000 nM | 21 | 
O=C(O)[C@H]1[C@H](CN2C(=O)c3ccccc3C2=O)CC[C@@H]1S(=O)(=O)CCc1ccc(-c2ccc(F)cc2)cc1 | 76 | 47 | 296 |  | 316 | 
O=C(O)[C@H]1[C@H](Cn2c(=O)nc3ccccn3c2=O)CC[C@@H]1Sc1ccc(-c2ccc(Cl)cc2)cc1 | 9 | 30 | 27 | > 10000 nM | 134 | 
O=C(O)[C@H]1[C@H](Cn2nnc3ccccc3c2=O)CC[C@@H]1SCCc1ccc(-c2ccc(Cl)cc2)cc1 | 106 | 24 | 391 | > 70000 nM | 62 | Absorption (Homo sapiens [3]): 91%; No. of metastases (Mus musculus [7]): 31; No. of metastases (Mus musculus [8]): 80; No. of metastases (Mus musculus [10]): 51; MF (Homo sapiens [12]): 63%; No. of metastases (Mus musculus [13]): 65; MF (Rattus norvegicus): 76%
O=C(O)[C@H]1[C@H](Cn2nnc3ccccc3c2=O)CC[C@@H]1Sc1ccc(-c2c[nH]nn2)cc1 | > 100000 | > 100000 | > 100000 | > 100000 nM | > 100000 | 
O=C(O)[C@H]1[C@H](CN2NNc3nc[nH]c3C2=O)CC[C@@H]1Sc1ccc(-c2ccc(Cl)cc2)cc1 | 130 | 642 | 682 | 6600 nM | 21 | 
O=C(O)[C@H]1[C@H](CN2C(=O)c3ccccc3C2=O)CC[C@@H]1SCCc1ccc(-c2ccc(Cl)cc2)cc1 | 73 | 13 | 129 | 50000 nM | 45 | Absorption (Homo sapiens [3]): 94%; No. of metastases (Mus musculus [7]): 43; No. of metastases (Mus musculus [8]): 64.5; No. of metastases (Mus musculus [10]): 96; MF (Homo sapiens [12]): 61%; No. of metastases (Mus musculus [13]): 69; MF (Rattus norvegicus): 43%
N#Cc1ccc(-c2ccc(S[C@H]3CC[C@@H](Cn4nnc5ccccc5c4=O)[C@@H]3C(=O)O)cc2)cc1 | 13 | 24 | 11 | > 10000 nM | 5 | 
O=C(O)[C@H]1[C@H](Cn2nnc3ccccc3c2=O)CC[C@@H]1S(=O)(=O)c1ccc(-c2ccc(Cl)cc2)cc1 | 83 | 512 | 1.8 | > 100000 nM | 694 | 

Second part, led by results:

IC50 [1] [nM] | IC50 [2] [nM] | IC50 (Collagenase 3) [nM] | IC50 (Interstitial collagenase) | IC50 (Stromelysin-1) [nM] | SMILES | other results
154 | 58 |  |  |  | CN1C(=O)N(C[C@H](C(=O)NO)[C@@H](CC2CCCC2)C(=O)N2CCCCC2)C(=O)C1(C)C | 
62 | 26 | 248 | 6000 nM | 60 | O=C(O)[C@H]1[C@H](CN2C(=O)c3ccccc3C2=O)CC[C@@H]1SCCc1ccc(-c2ccc(F)cc2)cc1 | Absorption (Homo sapiens [3]): 90%; Cmax [4]: 130 µg/mL; bioavailability [5]: 100%; Cmax [6]: 40 µg/mL; No. of metastases (Mus musculus [7]): 24.5; No. of metastases (Mus musculus [8]): 68; bioavailability [9]: 93%; No. of metastases (Mus musculus [10]): 32.5; half-life [11]: 4 h; MF (Homo sapiens [12]): 62%; No. of metastases (Mus musculus [13]): 72; half-life [14]: 4 h; MF (Rattus norvegicus): 55%; half-life [15]: 3.5 h; Cmax [16]: 107 µg/mL
829 | 661 | 417 | > 1000 nM | 8000 | O=C(O)[C@H]1[C@H](Cn2nnc3ccccc3c2=O)CC[C@@H]1Sc1ccc(-c2nc3ccccc3s2)cc1 | 
> 8000 | > 6000 | > 100000 | > 100000 nM | > 100000 | O=C(O)[C@H]1[C@H](Cn2nnc3ccccc3c2=O)CC[C@@H]1Sc1ccc(-c2nccs2)cc1 | 
 |  |  | > 100000 nM and 12000 nM |  | O=C(O)[C@H]1[C@H](Cn2nnc3ccccc3c2=O)CC[C@@H]1Sc1ccc(-c2ccc(Cl)cc2)cc1 | Absorption (Homo sapiens [3]): 95%; Cmax [4]: 203 µg/mL; bioavailability [5]: 100%; Cmax [6]: 40 µg/mL; No. of metastases (Mus musculus [8]): 74.5; bioavailability [9]: 69%; No. of metastases (Mus musculus [10]): 30; half-life [11]: 4 h; MF (Homo sapiens [12]): 100%; No. of metastases (Mus musculus [17]): 45; No. of metastases (Mus musculus [13]): 70; half-life [14]: 3 h; No. of metastases (Mus musculus [18]): 39; MF (Rattus norvegicus): 74%; half-life [15]: 3.4 h; Cmax [16]: 93 µg/mL
46 | 12 | 162 | 45000 nM | 26 | O=C(O)[C@H]1[C@H](CN2C(=O)c3ccccc3C2=O)CC[C@@H]1SCCc1ccc(-c2ccccc2)cc1 | 
20 | 31 | 31 | > 1000 nM | 103 | N#Cc1ccc(-c2ccc(S[C@H]3CC[C@@H](Cn4c(=O)nc5ccccn5c4=O)[C@@H]3C(=O)O)cc2)cc1 | 
76 | 39 | 808 | 5400 nM | 64 | O=C(O)[C@H]1[C@H](CN2C(=O)c3ccccc3C2=O)CC[C@@H]1S(=O)(=O)CCc1ccc(-c2ccc(Cl)cc2)cc1 | Absorption (Homo sapiens [3]): 92%; No. of metastases (Mus musculus [7]): 109; No. of metastases (Mus musculus [10]): 78; MF (Homo sapiens [12]): 91%; MF (Rattus norvegicus): 58%
743 | 3000 | 1.9 | 67000 nM | 5200 | O=C(O)[C@@H]1[C@@H](Cn2nnc3ccccc3c2=O)CC[C@H]1Sc1ccc(-c2ccc(Cl)cc2)cc1 | 
14 | 16 | 195 | 63000 nM | 305 | CSc1ccc(-c2ccc(S[C@H]3CC[C@@H](Cn4c(=O)nc5ccccn5c4=O)[C@@H]3C(=O)O)cc2)cc1 | 
